Assay results: ChEMBL document CHEMBL2384906, “Biological activity, design, synthesis and structure activity relationship of some novel derivatives of curcumin containing sulfonamides” (Eur J Med Chem, 2013)
Values after ≈ are worked out from the molar mass of the structure shown. Active and inactive are the calls of the source. The calls are words filed in the database; no cut-off is given here.

Legend:
Pseudomonas aeruginosa [1] = test: Antimicrobial activity against Pseudomonas aeruginosa ATCC 15499 assessed as diameter of inhibition zone at 80 uM after 24 hrs by Kirby -Baur disc diffusion method; type: functional
Outline: (§1)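 Kirby-Bauer disc diffusion was used. Acetone stocks (160 µM) were serially doubled down to 80, 40 and 20 µM. 4 µL of each went onto 5 mm sterile paper discs, which were dried 30 min at 50 °C. Inoculum was 1.5 × 10⁸ CFU/mL diluted to 3 × 10² CFU/mL, and 50 µL was spread on Mueller-Hinton agar. After 24 h at 37 °C the inhibition-zone diameter was measured. Ciprofloxacin served as positive control.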

Pseudomonas aeruginosa [2] = test: Antimicrobial activity against Pseudomonas aeruginosa ATCC 15499 after 24 hrs by broth micro serial dilution method; type: functional
Outline: (§2)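 This was broth microdilution in autoclaved Mueller-Hinton broth. 150 µL of compound per well was serially diluted […], and 50 µL of test organism was added. Plates were incubated 24 h at 37 °C and optical density was read.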

Salmonella typhi [3] = test: Antimicrobial activity against Salmonella typhi ATCC 23564 assessed as diameter of inhibition zone at 80 uM after 24 hrs by Kirby -Baur disc diffusion method; type: functional; details: for diameter of the inhibition zone (DIZ): Salmonella enterica subsp. enterica serovar Typhi
Staphylococcus aureus [4] = test: Antimicrobial activity against Staphylococcus aureus ATCC 11632 assessed as diameter of inhibition zone at 80 uM after 24 hrs by Kirby -Baur disc diffusion method; type: functional; outline: as §1
Bacillus cereus [5] = test: Antimicrobial activity against Bacillus cereus MTCC 7350 after 24 hrs by broth micro serial dilution method; type: functional; outline: as §2
Salmonella typhi [6] = test: Antimicrobial activity against Salmonella typhi ATCC 23564 after 24 hrs by broth micro serial dilution method; type: functional, Salmonella enterica subsp. enterica serovar Typhi
Escherichia coli [7] = test: Antimicrobial activity against Escherichia coli ATCC 35218 after 24 hrs by broth micro serial dilution method; type: functional; outline: as §2
Bacillus cereus [8] = test: Antimicrobial activity against Bacillus cereus MTCC 7350 assessed as diameter of inhibition zone at 80 uM after 24 hrs by Kirby -Baur disc diffusion method; type: functional; outline: as §1
Escherichia coli [9] = test: Antimicrobial activity against Escherichia coli ATCC 35218 assessed as diameter of inhibition zone at 80 uM after 24 hrs by Kirby -Baur disc diffusion method; type: functional; outline: as §1
Staphylococcus aureus [10] = test: Antimicrobial activity against Staphylococcus aureus ATCC 11632 after 24 hrs by broth micro serial dilution method; type: functional; outline: as §2
Curvularia lunata [11] = test: Antifungal activity against Curvularia lunata MTCC 581 assessed as zone of inhibition at 20 uM after 48 hrs by disc diffusion method; type: functional
Outline: (§3)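 Spores from 4-day potato dextrose agar cultures, suspended in sterile water at 1.5 × 10⁵ CFU/mL. 0.2 mL was spread on potato dextrose agar. 5 mm filter-paper discs soaked with test compound were laid on the lawn. Incubation was 48 h at 28 °C, then the inhibition zone was measured in mm. Fluconazole was the positive control and acetone the negative control.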

HepG2 = test: Cytotoxicity against human HepG2 cells after 24 hrs by MTT assay; type: functional, cell-based
Outline: (§4)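 The MTT assay seeded 5 × 10⁴ cells per well and grew them 24 h in RPMI 1640 with compound at 2.5–200 µM. Medium without cells was the blank and adriamycin the positive control. MTT was added for 4 h at 37 °C, formazan was solubilised, and absorbance was read at 570 nm. IC50 is the concentration that cuts viability 50% against untreated cells.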

Mus musculus = test: Antiinflammatory activity in mouse assessed as inhibition of carrageenan-induced increase in paw volume at 200 mg/kg administered 1 hr prior to carrageenan challenge measured after 3 hrs relative to control; type: functional
Outline: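 Mice were fasted 2 h and placed in groups of five. Controls received saline i.p. Phenylbutazone was given at 100 mg/kg i.p., curcumin at 200 mg/kg i.p., and derivatives at 200 mg/kg. After 1 h, 0.1 mL of 1% carrageenan in saline was injected subplantar into the right hind paw. Paw volume was followed by plethysmometer for 3 h, and % inhibition was calculated as (Vc − Vt)/Vc × 100.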

HCT-116 = test: Cytotoxicity against human HCT116 cells after 24 hrs by MTT assay; type: functional, cell-based; outline: as §4
Aspergillus niger [12] = test: Antifungal activity against Aspergillus niger MTCC 1108 after 48 hrs; type: functional
Trichoderma viride [13] = test: Antifungal activity against Trichoderma viride MTCC 1107 after 48 hrs; type: functional; details: MTCC 1107, 48 h
Curvularia lunata [14] = test: Antifungal activity against Curvularia lunata MTCC 581 assessed as zone of inhibition at 80 uM after 48 hrs by disc diffusion method; type: functional; details: MTCC 581, 48 h, read-out: IZ; outline: as §3
Aspergillus flavus [15] = test: Antifungal activity against Aspergillus flavus MTCC 1021 assessed as zone of inhibition at 80 uM after 48 hrs by disc diffusion method; type: functional; outline: as §3
Curvularia lunata [16] = test: Antifungal activity against Curvularia lunata MTCC 581 after 48 hrs; type: functional; details: MTCC 581, 48 h
QG-56 = test: Cytotoxicity against human QG56 cells after 24 hrs by MTT assay; type: functional, cell-based; outline: as §4
HeLa = test: Cytotoxicity against human HeLa cells after 24 hrs by MTT assay; type: functional, cell-based; outline: as §4
Trichoderma viride [17] = test: Antifungal activity against Trichoderma viride MTCC 1107 assessed as zone of inhibition at 40 uM after 48 hrs by disc diffusion method; type: functional; details: MTCC 1107, 48 h, read-out: IZ; outline: as §3
Curvularia lunata [18] = test: Antifungal activity against Curvularia lunata MTCC 581 assessed as zone of inhibition at 40 uM after 48 hrs by disc diffusion method; type: functional; details: MTCC 581, 48 h, read-out: IZ; outline: as §3
Aspergillus niger [19] = test: Antifungal activity against Aspergillus niger MTCC 1108 assessed as zone of inhibition at 80 uM after 48 hrs by disc diffusion method; type: functional; outline: as §3
Trichoderma viride [20] = test: Antifungal activity against Trichoderma viride MTCC 1107 assessed as zone of inhibition at 20 uM after 48 hrs by disc diffusion method; type: functional; outline: as §3
Aspergillus flavus [21] = test: Antifungal activity against Aspergillus flavus MTCC 1021 after 48 hrs; type: functional
Trichoderma viride [22] = test: Antifungal activity against Trichoderma viride MTCC 1107 assessed as zone of inhibition at 80 uM after 48 hrs by disc diffusion method; type: functional; details: MTCC 1107, 48 h, read-out: IZ; outline: as §3
Salmonella typhi [23] = test: Antimicrobial activity against Salmonella typhi ATCC 23564 assessed as diameter of inhibition zone at 40 uM after 24 hrs by Kirby -Baur disc diffusion method; type: functional; details: Salmonella enterica subsp. enterica serovar Typhi
Salmonella typhi [24] = test: Antimicrobial activity against Salmonella typhi ATCC 23564 assessed as diameter of inhibition zone at 20 uM after 24 hrs by Kirby -Baur disc diffusion method; type: functional; details: Salmonella enterica subsp. enterica serovar Typhi
Escherichia coli [25] = test: Antimicrobial activity against Escherichia coli ATCC 35218 assessed as diameter of inhibition zone at 40 uM after 24 hrs by Kirby -Baur disc diffusion method; type: functional; details: ATCC 35218, 24 h, read-out: DIZ; outline: as §1
Escherichia coli [26] = test: Antimicrobial activity against Escherichia coli ATCC 35218 assessed as diameter of inhibition zone at 20 uM after 24 hrs by Kirby -Baur disc diffusion method; type: functional; details: ATCC 35218, 24 h, read-out: DIZ; outline: as §1
[27] = Salmonella enterica, ATCC 23564, 24 h

Compound | diameter of the inhibition zone (DIZ) (Pseudomonas aeruginosa [1]) | MIC (Pseudomonas aeruginosa [2]) | diameter of the inhibition zone (DIZ) (Salmonella typhi [3]) | diameter of the inhibition zone (DIZ) (Staphylococcus aureus [4]) | MIC (Bacillus cereus [5]) | MIC (Salmonella typhi [6]; [27]) [µM] | MIC (Escherichia coli [7]; ATCC 35218, 24 h) [µM] | diameter of the inhibition zone (DIZ) (Bacillus cereus [8]) | diameter of the inhibition zone (DIZ) (Escherichia coli [9]) | MIC (Staphylococcus aureus [10]; ATCC 11632, 24 h) [µM] | MIC (Pseudomonas aeruginosa [2]; ATCC 15499, 24 h) [µM] | IC50 (HepG2) | inhibition in vivo at 200 mg/kg (Mus musculus) [%] | IC50 (HCT-116) | MIC (Aspergillus niger [12]) | MIC (Trichoderma viride [13]) [µM] | zone of inhibition at 80 µM (Curvularia lunata [14]) [mm] | inhibition zone (IZ) (Aspergillus flavus [15]) | MIC (Curvularia lunata [16]) [µM] | IC50 (QG-56) [µM] | also measured
Cc1cc(NS(=O)(=O)c2ccc(N)cc2)no1 [SULFAMETHOXAZOLE] | inactive | inactive | inactive | inactive | inactive | > 160 | > 160 | inactive | inactive | > 160 |  |  |  |  |  |  |  |  |  |  | 
COc1ccc(NS(=O)(=O)c2ccc(N)cc2)nn1 [SULFAMETHOXYPYRIDAZINE] | inactive |  | inactive | inactive |  | > 160 | > 160 | inactive | inactive | > 80 | > 160 |  |  |  |  |  |  |  |  |  | MIC (Bacillus cereus [5]; MTCC 7350, 24 h): > 160 µM
COc1cc(/C=C/c2nn(-c3ccccc3)c(/C=C/c3ccc(O)c(OC)c3)c2/N=N/c2ccc(S(N)(=O)=O)cc2)ccc1O | inactive | inactive | inactive | inactive | inactive |  |  | inactive | inactive |  |  | Not Active | 22.5 | Not Active | inactive | 80 (≈ 49.9 µg/mL) | 11 | inactive | > 80 | > 100 | inhibition zone (IZ) (Curvularia lunata [11]): inactive; IC50 (HeLa): > 100 µM; zone of inhibition at 40 µM (Trichoderma viride [17]): 10 mm; zone of inhibition at 40 µM (Curvularia lunata [18]): 10 mm; inhibition zone (IZ) (Aspergillus niger [19]): inactive; inhibition zone (IZ) (Trichoderma viride [20]): inactive; MIC (Salmonella typhi [6]; Salmonella enterica subsp. enterica serovar Typhi): inactive; MIC (Escherichia coli [7]): inactive; MIC (Aspergillus flavus [21]): inactive; zone of inhibition at 80 µM (Trichoderma viride [22]): 11 mm; MIC (Staphylococcus aureus [10]): inactive
COc1cc(/C=C/c2nn(-c3ccccc3)c(/C=C/c3ccc(O)c(OC)c3)c2/N=N/c2ccc(S(=O)(=O)Nc3ccccn3)cc2)ccc1O | inactive |  |  | inactive | inactive | > 80 | > 80 | inactive |  |  | > 80 | Not Active | 20.9 | Not Active | inactive | 40 (≈ 28 µg/mL) | 17 | inactive | 40 (≈ 28 µg/mL) | 100 | diameter of the inhibition zone (DIZ) (Salmonella typhi [23]): inactive; zone of inhibition at 20 µM (Curvularia lunata [11]; MTCC 581, 48 h, read-out: IZ): 10 mm; diameter of the inhibition zone (DIZ) (Salmonella typhi [24]): inactive; zone of inhibition at 40 µM (Escherichia coli [25]): 9 mm; zone of inhibition at 20 µM (Escherichia coli [26]): 7 mm; IC50 (HeLa): 50 µM; zone of inhibition at 40 µM (Trichoderma viride [17]): 13 mm; zone of inhibition at 40 µM (Curvularia lunata [18]): 13 mm; zone of inhibition at 80 µM (Salmonella typhi [3]; Salmonella enterica, ATCC 23564, 24 h, read-out: DIZ): 9 mm; inhibition zone (IZ) (Aspergillus niger [19]): inactive; zone of inhibition at 20 µM (Trichoderma viride [20]; MTCC 1107, 48 h, read-out: IZ): 10 mm; MIC (Aspergillus flavus [21]): inactive; zone of inhibition at 80 µM (Trichoderma viride [22]): 17 mm; zone of inhibition at 80 µM (Escherichia coli [9]; ATCC 35218, 24 h, read-out: DIZ): 10 mm; MIC (Staphylococcus aureus [10]): inactive
